{"source": "ChEMBL document CHEMBL4007452", "about": "“Discovery of an Orally Selective Inhibitor of Signal Transducer and Activator of Transcription 3 Using Advanced Multiple Ligand Simultaneous Docking” (J Med Chem, 2017)", "key": {"MDA-MB-231 [1]": {"system": "MDA-MB-231", "assay": "Antiproliferative activity against human MDA-MB-231 cells after 24 hrs by MTT assay", "format": "functional, cell-based", "conditions": "MDA-MB-231, 24 h", "in_short": "(§1)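 Cells were seeded at 3000 per well and incubated 24 h at 37 °C. Compounds were added in triplicate with 10% FBS: 0.1-10 or 0.1-20 µM for cancer lines, 3.125-400 µM for MCF-10A. Viability was read by MTT absorbance at 595 nm, with IC50 fitted from the curves. DMSO stocks were 20 mM.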"}, "[2]": {"assay": "AUC (0 to infinity) in Sprague-Dawley rat plasma at 10 mg/kg, po measured after 24 hrs by UPLC analysis", "format": "ADME, organism-based", "design": "dose 10 mg/kg, route oral, time infinity", "in_short": "(§2)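 Rat plasma sampled from 2 min to 24 h after a single i.v. (1 mg/kg) or p.o. (10 mg/kg) dose. Parameters were derived from the concentration-time profiles. The bioanalytical method was validated to FDA guidelines for selectivity, linearity, LLOQ, accuracy, precision, recovery, matrix effect and stability.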"}, "[3]": {"assay": "Antiproliferative activity against human UW288-1 cells after 24 hrs by MTT assay", "format": "functional, cell-based", "conditions": "UW288-1, 24 h", "in_short": "as §1"}, "MDA-MB-231 [4]": {"system": "MDA-MB-231", "assay": "Effect on total STAT3 level in human MDA-MB-231 cells at 2.5 to 5 uM after 12 hrs by immunoblot analysis", "format": "ADME, cell-based", "conditions": "mda-mb-231, 12 h", "in_short": "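MDA-MB-231 cells at 60–80% confluence were treated 12 h with 10% FBS at 2.5-10 µM or 2.5-5 µM, against a DMSO control. Whole-cell lysates were immunoblotted, with bands quantified as percent of control.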"}, "[5]": {"assay": "MRT (0 to t) in Sprague-Dawley rat plasma at 10 mg/kg, po measured after 24 hrs by UPLC analysis", "format": "ADME, organism-based", "in_short": "as §2"}, "[6]": {"target": "T1, Signal transducer and activator of transcription 5B (Homo sapiens) (UniProt P51692)", "T1 sequence (whole entry)": "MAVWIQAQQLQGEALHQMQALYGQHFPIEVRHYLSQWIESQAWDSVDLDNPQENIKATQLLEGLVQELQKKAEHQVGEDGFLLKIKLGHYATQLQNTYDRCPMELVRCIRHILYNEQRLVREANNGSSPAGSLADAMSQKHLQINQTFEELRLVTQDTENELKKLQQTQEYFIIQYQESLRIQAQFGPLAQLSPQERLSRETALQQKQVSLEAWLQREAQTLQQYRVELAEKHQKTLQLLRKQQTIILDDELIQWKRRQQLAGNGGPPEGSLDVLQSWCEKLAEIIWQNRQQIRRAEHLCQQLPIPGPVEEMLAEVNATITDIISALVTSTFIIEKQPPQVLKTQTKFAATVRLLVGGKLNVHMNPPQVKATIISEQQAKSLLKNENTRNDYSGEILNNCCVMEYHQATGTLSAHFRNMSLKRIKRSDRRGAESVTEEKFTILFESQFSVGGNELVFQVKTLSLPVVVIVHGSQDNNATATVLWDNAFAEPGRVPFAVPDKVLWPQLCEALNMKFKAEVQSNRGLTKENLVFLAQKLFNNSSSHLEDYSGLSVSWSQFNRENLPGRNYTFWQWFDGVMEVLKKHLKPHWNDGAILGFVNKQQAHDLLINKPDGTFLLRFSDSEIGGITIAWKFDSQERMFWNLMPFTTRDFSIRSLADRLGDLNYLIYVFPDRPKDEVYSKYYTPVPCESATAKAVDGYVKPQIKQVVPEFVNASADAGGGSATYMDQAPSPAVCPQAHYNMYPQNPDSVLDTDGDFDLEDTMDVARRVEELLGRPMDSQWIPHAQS", "assay": "Binding affinity to STAT5B (unknown origin) after 30 mins by fluorescence polarization assay", "in_short": "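A competitive fluorescence polarization assay measured displacement of fluorescent phosphopeptide from the SH2 domain of purchased STAT1 or STAT5 protein, using the corresponding peptides.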"}, "[7]": {"assay": "Terminal half life in Sprague-Dawley rat plasma at 10 mg/kg, po measured after 24 hrs by UPLC analysis", "format": "ADME, organism-based", "conditions": "read-out: beta t1/2 (converted)", "in_short": "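Rats dosed i.v. or p.o. Plasma concentrations followed from 2 min to 24 h after dosing. The bioanalytical method was validated to FDA guidelines for selectivity, linearity, LLOQ, accuracy, precision, recovery, matrix effect and stability.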"}, "Mus musculus [8]": {"system": "Mus musculus", "assay": "Toxicity in BALB/c nude mouse xenografted with […] S180 cells assessed as body weight loss at 5 mg/kg, po after 21 days relative to vehicle control", "format": "organism-based", "conditions": "in vivo, 504 h"}, "[9]": {"assay": "Cmax in Sprague-Dawley rat plasma at 10 mg/kg, po measured after 24 hrs by UPLC analysis", "format": "ADME, organism-based", "design": "dose 10 mg/kg, route oral", "in_short": "as §2"}, "Mus musculus [10]": {"system": "Mus musculus", "assay": "Toxicity in BALB/c nude mouse xenografted with human MDA-MB-231 cells assessed as kidney damage at 2.5 to 10 mg/kg, po qd administered for 32 days by H&E staining based light microscopy", "format": "organism-based", "conditions": "in vivo, 768 h", "in_short": "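6-week-old female athymic SPF BALB/c nude mice received 5 x 10^6 MDA-MB-231 cells s.c. in the flank. Oral treatment began once tumors reached about 100 mm3, with 8 mice per group and a saline vehicle control. […] Treatment lasted 32 days. Heart, liver, spleen, lung and kidney were fixed 48 h in 10% neutral-buffered formaldehyde, paraffin-embedded, cut at 5 µm, H&E-stained and examined by light microscopy.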"}, "[11]": {"target": "Signal transducer and activator of transcription 3 (Homo sapiens, UniProt P40763)", "sequence (P40763 whole entry)": "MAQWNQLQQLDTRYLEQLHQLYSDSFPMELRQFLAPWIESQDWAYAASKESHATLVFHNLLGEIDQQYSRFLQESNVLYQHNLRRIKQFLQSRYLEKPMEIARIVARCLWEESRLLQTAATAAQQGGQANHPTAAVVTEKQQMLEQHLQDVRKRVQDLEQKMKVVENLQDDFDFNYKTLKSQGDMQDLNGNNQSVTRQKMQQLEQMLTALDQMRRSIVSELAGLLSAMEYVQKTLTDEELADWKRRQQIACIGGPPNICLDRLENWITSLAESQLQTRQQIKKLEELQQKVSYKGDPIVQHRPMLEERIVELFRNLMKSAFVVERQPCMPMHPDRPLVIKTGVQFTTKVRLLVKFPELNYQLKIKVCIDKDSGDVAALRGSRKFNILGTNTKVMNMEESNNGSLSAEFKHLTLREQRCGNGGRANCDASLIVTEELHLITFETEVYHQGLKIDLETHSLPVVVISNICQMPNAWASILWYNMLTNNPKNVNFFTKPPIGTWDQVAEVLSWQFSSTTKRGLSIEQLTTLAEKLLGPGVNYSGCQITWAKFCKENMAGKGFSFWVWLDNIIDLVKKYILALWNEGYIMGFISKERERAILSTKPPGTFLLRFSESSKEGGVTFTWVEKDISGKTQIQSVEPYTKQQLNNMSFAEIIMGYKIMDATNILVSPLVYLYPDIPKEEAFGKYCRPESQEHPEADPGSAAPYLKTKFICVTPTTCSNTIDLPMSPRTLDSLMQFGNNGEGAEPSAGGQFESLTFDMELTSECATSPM", "assay": "Binding affinity to fluorescently labeled STAT3 (unknown origin) by MST-analysis", "in_short": "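Labeled STAT3 protein held constant at 10-20 nM, titrated against up to 16 serial dilutions of unlabeled inhibitor. […] Protein was dye-labeled and freed of excess dye within 45 min. Equal volumes were mixed, loaded into glass capillaries and read by microscale thermophoresis.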"}}, "note": "Calls of active or inactive are those of the source. The calls are words filed in the database; no cut-off is given here."}
{"smiles": "NS(=O)(=O)c1cccc2c1C(=O)C=C(Nc1ccccc1N1CCNCC1)C2=O", "values": [{"measurement": "IC50", "setting": "MDA-MB-231 [1]", "value": 700, "unit": "nM"}, {"measurement": "AUC(0-inf)", "setting": "[2]", "value": 889, "unit": "ng·h/mL"}, {"measurement": "IC50", "setting": "[3]", "value": 2800, "unit": "nM"}, {"measurement": "Activity", "setting": "MDA-MB-231 [4]", "value": "Non-Toxic"}, {"measurement": "MRT last at 24 h", "setting": "[5]", "value": 1.87, "unit": "h"}, {"measurement": "Activity", "setting": "[6]", "value": "inactive"}, {"measurement": "half-life", "setting": "[7]", "value": 119, "unit": "min"}, {"measurement": "Activity", "setting": "Mus musculus [8]", "value": 1.68, "unit": "%"}, {"measurement": "Cmax", "setting": "[9]", "value": 540, "unit": "ng/mL"}, {"measurement": "Activity", "setting": "Mus musculus [10]", "value": "Non-Toxic"}, {"measurement": "Ki", "setting": "[11]", "value": 2420, "unit": "nM"}]}
